KCNQ1 inh – inhibitors of human KCNQ1 potassium channel | P51787 | CHO-K1 KCNQ1, FluxOR thallium flux fluorescence; stronger effect = higher value | B-score at 10 µM | hit rate 1.3% among 310,000;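 active = compounds whose thallium flux B-score, printed positive for inhibition, exceeds three library SD while starting fluorescence stays within three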;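 note: channel opened by potassium depolarization with thallium stimulus after 20 min compound exposure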
KCNK9 block – human KCNK9 channel inhibition. hit rate 1.2% among 310,000. B-score at 10 µM. AID 488922. HEK293 KCNK9, FluxOR thallium flux fluorescence; stronger effect = lower value;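 active = ratio B-score over 3 SD below the library mean, with starting fluorescence within 5 SD of its mean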;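 note: negative B-score means less thallium flux so channel inhibition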
KCNQ1 act – potentiates or activates the human KCNQ1 potassium channel; hit rate 0.35% among 310,000; CHO-K1 KCNQ1, thallium flux FluxOR fluorescence; stronger effect = higher value; B-score at 10 µM; AID 2648;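 active = fluorescence ratio B-score, a plate-corrected score, at least three library SD, with initial intensity B-score within 5 SD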
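System: Stable KCNQ1 CHO-K1 line | Incubation: 90 min dye loading and 20 min compound exposure, both at room temperature | Measure: Ratio B score | Medium: Assay buffer for compound exposure, DMSO matched across wells | Compound dosing: Single-concentration screen | Probe or stimulus: K+/Tl+ depolarizing stimulus | Measured by: Kinetic FluxOR fluorescence, 10 s baseline plus 110 s post-stimulus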
hERG protect – shields human hERG channel from block by proarrhythmic agents. AID 1511. CHO-hERG, FluxOR thallium flux, dofetilide IC70 present. hit rate 0.51% among 310,000. activation (rescue from dofetilide block), less the hit threshold, % at 10 µM. Q12809;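 active = activation above the mean of controls blocked by dofetilide plus 5 SD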;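 note: thallium influx through hERG after potassium depolarization seen as dye fluorescence rise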
KCNK3 block – human KCNK3 channel inhibition, primary screen | CHO-KCNK3 thallium flux, FluxOR fluorescence; stronger effect = lower value | hit rate 0.84% among 340,000 | B-score at 10 µM | AID 602410;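 active = B-score under library mean minus 4 SD, starting fluorescence ratio at most library mean plus 5 SD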;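 note: more negative B-score means stronger inhibition of thallium flux through KCNK3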
Target sequence (O14649 whole entry, looked up): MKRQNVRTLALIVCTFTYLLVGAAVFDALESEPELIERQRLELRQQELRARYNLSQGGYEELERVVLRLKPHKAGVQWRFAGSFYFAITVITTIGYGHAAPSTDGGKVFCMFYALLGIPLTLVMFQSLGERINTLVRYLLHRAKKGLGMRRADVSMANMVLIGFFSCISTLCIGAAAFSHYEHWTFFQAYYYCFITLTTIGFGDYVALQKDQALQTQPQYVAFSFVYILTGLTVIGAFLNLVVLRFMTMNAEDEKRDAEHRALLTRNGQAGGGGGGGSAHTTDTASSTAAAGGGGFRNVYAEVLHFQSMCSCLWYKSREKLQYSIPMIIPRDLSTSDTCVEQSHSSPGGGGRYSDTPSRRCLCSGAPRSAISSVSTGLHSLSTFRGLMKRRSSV
KCNQ1 block val – confirmation of human KCNQ1 potassium channel inhibitors | KCNQ1 cell line, FluxOR thallium flux fluorescence | inhibition, % at 10 µM | shares compounds with KCNQ1 inh | hit rate 93% among 1,600;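 active = primary screen active, with duplicate mean exceeding buffer control mean plus 3 SD of buffer wells, cut at about 28% in these data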;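 note: 0% = buffer control ratio and 100% = XE991 inhibitor control ratio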
CHO Tl flux – KCNQ1 inhibitor counter-screen hit in parental CHO cells; hit rate 21% among 1,600; parental CHO-K1, FluxOR thallium flux fluorescence ratio; stronger effect = lower value; zero means no signal rise above baseline; fluorescence ratio (Tl flux) at 10 µM; shares compounds with KCNQ1 inh;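 active = mean of duplicate thallium-flux fluorescence ratios in parental host cells more than 5 SD below the buffer control mean, cut at about 0.38 in these data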;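 note: ratio is peak minus minimum fluorescence divided by baseline fluorescence; actives read low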
KCNQ1 APC inh – confirmation of human KCNQ1 potassium channel inhibitors by electrophysiology; shares compounds with KCNQ1 inh; AID 624120; KCNQ1-CHO cells, automated patch clamp current; hit rate 20% among 490; calls only at 10 µM;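 active = KCNQ1 current drop exceeding 3 SD of negative control wells, seen in both duplicate runs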;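 note: steady state current during a 2 s step from -80 to +40 mV; negative values mean current inhibition and positive values mean potentiation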
KCNQ2 inh – rat KCNQ2 inhibition in KCNQ1 inhibitor specificity screen; shares compounds with KCNQ1 inh; KCNQ2 cells, FluxOR thallium flux fluorescence; inhibition, % at 10 µM; hit rate 71% among 1,600; AID 651746;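 active = mean percent inhibition of the KCNQ2 thallium signal more than 5 SD above the buffer-only control wells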;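 note: KCNQ2 expressed in CHO cells; 0% = buffer control wells and 100% = XE-991 inhibitor control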
KCNQ1-KCNE1 inh – KCNQ1 inhibitor that also blocks human KCNQ1/KCNE1 channel. shares compounds with KCNQ1 inh. KCNQ1/KCNE1 cells, FluxOR thallium flux fluorescence. inhibition, % at 10 µM. hit rate 77% among 1,600;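 active = mean percent inhibition of duplicate wells above the buffer-only control mean plus 3 SD of those controls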;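 note: 0% = buffer only wells and 100% = XE-991 inhibitor control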
KCNK9 block conf – human KCNK9 inhibitor confirmation; HEK293 KCNK9 cells, FluxOR thallium flux fluorescence; hit rate 43% among 4,900; inhibition, % at 10 µM; shares compounds with KCNK9 block;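 active = thallium signal inhibited by more than 5 SD of the compound-free buffer control wells, on both duplicate plates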;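 note: 0% = assay buffer control wells without compound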
Kir2-1 spec – mouse Kir2.1 off-target activity of KCNK9 modulators; AID 492993; inhibition, % at 10 µM; hit rate 4% among 4,900; shares compounds with KCNK9 block; Kir2.1 cells, FluxOR thallium flux fluorescence;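 active = thallium signal drop more than 5 SD beyond the mean of the no-compound control wells, seen in both duplicate plates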;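 note: signal is fluorescence rise after thallium addition divided by baseline fluorescence; plate controls were assay buffer only for no effect and full block by chlorpromazine control for full effect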
Target sequence (P35561 whole entry, looked up): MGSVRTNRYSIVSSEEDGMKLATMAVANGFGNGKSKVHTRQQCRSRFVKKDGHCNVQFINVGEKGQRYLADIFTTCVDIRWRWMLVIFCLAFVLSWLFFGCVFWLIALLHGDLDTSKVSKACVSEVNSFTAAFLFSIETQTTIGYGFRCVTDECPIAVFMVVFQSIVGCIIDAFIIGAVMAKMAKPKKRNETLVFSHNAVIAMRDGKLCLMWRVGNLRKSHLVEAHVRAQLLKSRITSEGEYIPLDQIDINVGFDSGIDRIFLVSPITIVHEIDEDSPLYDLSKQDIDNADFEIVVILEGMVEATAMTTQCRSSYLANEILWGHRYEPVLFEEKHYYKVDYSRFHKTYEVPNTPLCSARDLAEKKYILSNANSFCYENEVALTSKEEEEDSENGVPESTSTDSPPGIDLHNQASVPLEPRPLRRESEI
HEK293 Tl ctr – second counter-screen for KCNK9 modulators: effect in non-induced cells; shares compounds with KCNK9 block; non-induced KCNK9-HEK293, FluxOR thallium flux; inhibition, % at 10 µM; hit rate 40% among 4,900;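 active = thallium signal drop beyond 5 SD of the untreated control mean, on both duplicate plates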;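 note: plate controls were buffer only IC0 wells for no effect and SID17386958 at its maximal inhibitory level for full effect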
KCNK3 confirm – human KCNK3 channel inhibition, confirmation assay; hit rate 99% among 2,400; AID 651638; shares compounds with KCNK3 block; ratio percent of control, % at 10 µM; CHO-KCNK3 thallium flux, FluxOR fluorescence; 0% buffer, 100% carvedilol maximal block;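 active = ratio percent of control, averaged over triplicates, above buffer control mean plus 5 SD, cut at about 64% in these data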;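 note: ratio is the fluorescence rise from min to max over baseline after thallium stimulus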
KCNK3 noninduced – counter-screen for KCNK3 inhibitors: effect in non-induced cells; shares compounds with KCNK3 block; non-induced KCNK3 parental cells, FluxOR thallium flux; stronger effect = lower value; thallium flux ratio (lower = more inhibition) at 10 µM; hit rate 40% among 2,400; AID 651747;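 active = thallium flux ratio, averaged over three wells, more than 5 SD below the buffer control mean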;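 note: host cells are CHO cells without KCNK3 induction; ratio is peak minus trough fluorescence over baseline then normalized to buffer controls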
An asterisk follows results filed as active; i = inactive; · = no result given; + = active, no number. In the library only some 3.1% were active in any assay of this set; here they are far more common.

SMILES	KCNQ1 inh	KCNK9 block	KCNQ1 act	hERG protect	KCNK3 block	others
C=C(C)C1CC=C(CN2CCN(Cc3ccccc3)CC2)CC1 (configuration not stated)	i	i	i	-5	i	KCNK9 block conf=i;Kir2-1 spec=i;HEK293 Tl ctr=i
CN(C)S(=O)(=O)c1ccc(Cl)c(C(=O)NC2CCCCCCC2)c1	i	i	i	-7	i
O=C(NC1CCCCC1)N1CCCc2ccccc21	i	i	i	-10	i
Oc1c(C(Nc2nccs2)c2ccc(C(F)(F)F)cc2)ccc2cccnc12 (configuration not stated)	i	i	i	-15	i	KCNK9 block conf=i;Kir2-1 spec=i;HEK293 Tl ctr=i
CCOc1ccccc1N1CCN(c2ncnc3scc(-c4ccc(OC)cc4)c23)CC1	8*	-6.8*	i	-35	-9.4*	KCNQ1 block val=142*;CHO Tl flux=0.35*;KCNQ2 inh=141%*;KCNQ1-KCNE1 inh=174%*;KCNK3 confirm=140*;KCNK3 noninduced=0.11*
Cc1ccc(SCCNC(=O)/C=C/c2cccc([N+](=O)[O-])c2)cc1	i	i	i	-5	i	KCNK9 block conf=i;Kir2-1 spec=i;HEK293 Tl ctr=i
CC(C)NC1(C#N)CCN(Cc2ccccc2)CC1	·	·	·	·	i
Cc1ccc(C(=O)NCC(=O)Nc2ncccc2C)s1	i	i	i	-4	i
CCCNC(=S)N1CCN(c2nc(C)nc3sc4c(c23)CCCC4)CC1	8*	i	i	-13	-9.5*	KCNQ1 block val=112*;CHO Tl flux=0.41;KCNQ1 APC inh=i;KCNQ2 inh=135%*;KCNQ1-KCNE1 inh=170%*;KCNK3 confirm=134*;KCNK3 noninduced=0.14*
CC(C)Nc1nc(NC(C)C)nc(N(C#N)CCOc2ccc(Cl)cc2Cl)n1	14*	-7.9*	i	-4	-12*	KCNQ1 block val=134*;CHO Tl flux=0.31*;KCNQ2 inh=128%*;KCNQ1-KCNE1 inh=+;KCNK3 confirm=135*;KCNK3 noninduced=0.13*
N#CCCN(C(=O)c1ccc2c(=O)n3c(nc2c1)CCCCC3)c1ccccc1	i	i	i	-11	i
CC(C)OC(=O)NCCOC(=O)Nc1ccc(Cl)c(Cl)c1	10*	-8.1*	i	-23	-11*	KCNQ1 block val=80*;CHO Tl flux=0.42;KCNQ2 inh=119%*;KCNQ1-KCNE1 inh=i;KCNK3 confirm=105*;KCNK3 noninduced=i
Nc1nonc1-c1nc2ccccc2n1CC(=O)Nc1ccccc1	i	i	i	-4	i
CCOc1ccc(CCNC(=O)CSCc2ccc(C)cc2)cc1OCC	i	i	i	-4	i	KCNK9 block conf=i;Kir2-1 spec=i;HEK293 Tl ctr=i
C[C@@H]1CN([C@H](C)CO)C(=O)Cc2cc(NC(=O)Cn3cnnn3)ccc2O[C@@H]1CN(C)Cc1ccc(Cl)c(Cl)c1	·	·	·	·	i
CC(=O)Nc1cccc(NC(=O)c2c(-c3c(Cl)cccc3Cl)noc2C)c1	i	i	i	-5	i
CN(CC(=O)Nc1ccccc1-c1ccccc1)Cc1ccccc1Cl	8*	-16*	i	-6	-9.6*	KCNQ1 block val=76*;CHO Tl flux=0.38;KCNQ2 inh=98%*;KCNQ1-KCNE1 inh=122%*;KCNK9 block conf=63%*;Kir2-1 spec=55%*;HEK293 Tl ctr=46%*;KCNK3 confirm=120*;KCNK3 noninduced=0.13*
Cc1ccc(NC(=S)Nc2cccnc2)c(S(=O)(=O)N2CCCCC2)c1	13*	i	i	-23	-12*	KCNQ1 block val=97*;CHO Tl flux=0.51;KCNQ1 APC inh=i;KCNQ2 inh=i;KCNQ1-KCNE1 inh=68%*;KCNK3 confirm=110*;KCNK3 noninduced=i
CC(=O)Nc1cccc(-c2cc(-c3c(Cl)cccc3Cl)no2)c1	i	-11*	i	-9	-15*	KCNK9 block conf=54%*;Kir2-1 spec=i;HEK293 Tl ctr=39%*;KCNK3 confirm=109*;KCNK3 noninduced=0.15*
Cc1cccc(-n2c(SCC(=O)N3CCN(c4ccccn4)CC3)nnc2N2CCOCC2)c1	·	·	·	·	i
Oc1ccccc1N1CCN(c2ncnc3scc(-c4ccc(F)cc4)c23)CC1	9*	i	i	-10	-9.6*	KCNQ1 block val=121*;CHO Tl flux=0.37*;KCNQ2 inh=63%*;KCNQ1-KCNE1 inh=151%*;KCNK3 confirm=115*;KCNK3 noninduced=0.12*
CCN(CC)C(=O)Oc1ccc2c(c1)O/C(=C\c1ccco1)C2=O	i	i	i	-12	i
COC(=O)c1cccc(NC(=O)c2ccc3c(c2)C(=O)N(Cc2cccnc2)C3=O)c1C	i	i	i	-8	i
C=C1C(=O)C23CCC4C(C)(C(=O)OC)CCCC4(C)C2CCC1(O)C3 (configuration not stated)	·	·	·	·	i
CCCCNS(=O)(=O)c1ccc(Br)cc1N1CCC[C@H]1CO	·	·	·	·	i
SMILES	KCNQ1 inh	KCNK9 block	KCNQ1 act	hERG protect	KCNK3 block	others
COc1cc(OC)c(OC)cc1CN1CCCC(C(=O)c2ccccc2SC)C1 (configuration not stated)	i	i	i	-9	i	KCNK9 block conf=i;Kir2-1 spec=i;HEK293 Tl ctr=i
O=C(Cc1ccc(Br)cc1)OCC(=O)N1CCc2ccccc2C1	i	i	i	-2	i	KCNK9 block conf=i;Kir2-1 spec=i;HEK293 Tl ctr=i
COc1cc2c(cc1OC)CN(C(=O)c1oc3ccccc3c1C)CC2	i	-9.9*	i	-6	-10*	KCNK9 block conf=34%*;Kir2-1 spec=i;HEK293 Tl ctr=33%*;KCNK3 confirm=100*;KCNK3 noninduced=i
COc1cc(C(=O)OCC(=O)NC2CC2)ccc1OCCC(C)C	·	·	·	·	i
CCc1ccc(CN(Cc2cccnc2)C(=O)/C=C/c2ccc(OC)cc2)cc1	i	i	i	-14	i	KCNK9 block conf=i;Kir2-1 spec=i;HEK293 Tl ctr=i
N#Cc1c(/N=C/c2cc3ccccc3s2)sc2c1CCC2	i	i	i	-7	i
CC(C)OCCCNC(=O)CN1C(=O)c2cccc3cccc1c23	i	i	i	-10	i

High-throughput results as filed in PubChem BioAssay.
